Compound activity from PubChem.
M4 ag = CHRM4 agonism in calcium assay; P08173; CHO-K1 hM4/Gqi5, Fluo-8 calcium fluorescence; vehicle 0%, full acetylcholine response 100%; activation, % at 3 µM; 360,000 tested, 0.14% active; AID 624127;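 active means activation above the run mean over all test wells plus 3 SD, cut at about 32% in these data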;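 further: peak over basal fluorescence ratio per well then scaled between controls; 0% = DMSO wells and 100% = acetylcholine at EC100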
M4 PAM = potentiates acetylcholine response at human M4 receptor; activation, % at 3 µM; P08173; CHO-K1 hM4/Gqi5, Fluo-8 calcium fluorescence, ACh EC20; 0% = ACh EC20, 100% = maximal ACh; 360,000 tested, 0.4% active;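 active means activation above its plate's cutoff, the mean activation of sample wells plus 3 SD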
M5 antag = blocks acetylcholine activation of human M5 receptor | P08912 | CHO-hM5 cells, Fluo-8 calcium fluorescence, ACh EC80 | AID 624040 | 360,000 tested, 0.59% active | inhibition, % at 3 µM;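 active means inhibition above a per-plate cutoff, the mean of that plate's test compounds plus 3 SD, cut at about 27% in these data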;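 further: 0% = acetylcholine EC80 with DMSO and 100% = DMSO without agonist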
Target sequence (P08912 whole entry, looked up): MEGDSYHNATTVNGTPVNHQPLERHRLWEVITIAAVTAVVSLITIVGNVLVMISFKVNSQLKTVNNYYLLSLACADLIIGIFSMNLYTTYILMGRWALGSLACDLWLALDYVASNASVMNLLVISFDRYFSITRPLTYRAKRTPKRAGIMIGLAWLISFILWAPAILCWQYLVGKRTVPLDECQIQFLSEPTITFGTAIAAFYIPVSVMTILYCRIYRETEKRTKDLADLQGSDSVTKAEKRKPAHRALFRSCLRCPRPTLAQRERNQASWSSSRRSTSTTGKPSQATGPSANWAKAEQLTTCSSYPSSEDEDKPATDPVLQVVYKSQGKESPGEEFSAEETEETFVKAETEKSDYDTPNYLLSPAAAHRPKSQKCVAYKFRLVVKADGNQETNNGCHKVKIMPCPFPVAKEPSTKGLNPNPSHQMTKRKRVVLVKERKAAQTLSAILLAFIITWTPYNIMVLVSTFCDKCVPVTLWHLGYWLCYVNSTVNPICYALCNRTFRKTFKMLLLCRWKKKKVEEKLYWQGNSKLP
CHRM5 PAM = CHRM5 positive allosteric modulation; P08912; CHO-K1 hM5, Fluo-8 calcium, ACh EC20 PAM; 0% = ACh EC20, 100% = ACh EC100; activation, % at 3 µM; 360,000 tested, 0.3% active;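 active means activation above the run cutoff, the mean activation of all test compounds plus 3 SD, cut at about 18% in these data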
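System: CHO-K1 cell line with stable human muscarinic M5 receptor expression | Also added: EC20 acetylcholine as agonist stimulus | Compound: One concentration, 3 µM final (nominal) | Timing: Fluo-8 loading 80 min at 37 °C plus 30 min room temperature | Measured by: Fluo-8 calcium dye fluorescence, kinetic read | Read-out basis: % activation, ACh-normalized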
M4 antag = blocks acetylcholine activation of human M4 receptor. P08173. CHO-hM4 cells, ACh EC80, Fluo-8 calcium fluorescence. inhibition, % at 3 µM. 360,000 tested, 0.73% active;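 active means inhibition above its plate's cutoff, the mean inhibition of sample wells plus 3 SD, cut at about 27% in these data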;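 further: 0% = acetylcholine EC80 with DMSO and 100% = DMSO without agonist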
CHRM5 agonist = agonists of human muscarinic M5 receptor (CHRM5); 360,000 tested, 0.19% active; AID 624037; activation, % at 3 µM; CHO-K1 hM5 cells, Fluo-8 calcium fluorescence; 0% DMSO wells, 100% maximal acetylcholine response;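 active means activation above the run's mean over test compounds plus 3 SD, cut at about 23% in these data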;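 further: signal is peak over basal fluorescence ratio across the kinetic read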
* = called active by the depositor. Compounds with a hit are over-represented: about 1.9% of the library has one in this group of screens.

SMILES	M4 ag	M4 PAM	M5 antag	CHRM5 PAM	M4 antag	CHRM5 agonist
Cc1ccccc1C(=O)N1CCC(C(=O)OCC(=O)Nc2cccc([N+](=O)[O-])c2C)CC1	7	9	3	-4	-16	4
O=C(CSc1nc2ccc(Cl)cc2[nH]1)Nc1ccc2[nH]c(=O)[nH]c2c1	0	2	5	-2	-4	0
O=C(O)c1cccc(OCCN2CCCC2=O)c1	0	3	-3	4	-2	2
COc1ccccc1NC(=O)CSc1nncn1N	1	-1	-6	19*	6	6
O=C(COC(=O)/C=C/c1ccc(S(=O)(=O)N2CCOCC2)cc1)NCc1ccccc1	5	4	5	5	23	3
CCOC(=O)/C=c1\s/c(=C\c2ccc(C)cc2)c(=O)n1CC(=O)NCc1ccco1	1	19*	-2	-2	-17	-3
COc1ccc(C2=NOC3(CC(=O)N(c4ccc(F)cc4)C3=O)C2)cc1 (stereo not drawn)	2	35*	-17	14	-18	7
CCOC(=O)N1CCN(CC(=O)N2c3ccccc3CC2C)CC1 (stereo not drawn)	1	-1	1	1	31*	1
C[C@@H]1CCCCO[C@H](CN(C)S(=O)(=O)c2cn(C)cn2)[C@H](C)CN([C@@H](C)CO)C(=O)c2cc(NC(=O)c3ccccc3)ccc2O1	0	3	9	1	0	1
Cn1cccc1C(=O)NC1CCCCCC1	1	14	-3	4	0	3
Cc1cc(CNC(=O)c2ccc3oc(C(C)C)nc3c2)nn1C	0	-1	3	1	-9	-1
Cc1nn(CC(=O)NCCCN2CCC(Cc3ccccc3)CC2)c(=O)c2cc(-c3ccccc3)nn12	10	-14	7	-5	17	-6
COc1ccc(Br)c(C(=O)N(C)CC(=O)Nc2ccc(N3CCOCC3)cc2)c1	2	6	-2	5	-3	3
Cn1nnnc1SCC(=O)NC1CCCc2ccccc21 (stereo not drawn)	0	-4	8	0	1	-1
O=C(COC(=O)C1CCC1)NCc1ccccc1	2	24*	-4	7	2	-2
C(=C\c1ccccc1)/CN1CCN(C(c2ccccc2)c2nnnn2-c2ccc3c(c2)OCCO3)CC1 (stereo not drawn)	3	-16	75*	-22	32*	-8
Cc1cc(=O)c2c(N(C)C)cccc2[nH]1	0	-2	-2	-1	-4	0
CC1(C(=O)O)CCC(C(=O)NNC(=O)c2ccccc2Cl)C1(C)C (stereo not drawn)	0	-6	0	1	6	4
CC(C)[N+](C)(CCOC(=O)C1c2ccccc2Oc2ccccc21)C(C)C	0	-18	98*	-18	100*	-2
O=C(Nc1nc(-c2ccc(F)c(F)c2)cs1)c1cc([N+](=O)[O-])ccc1N1CCOCC1	0	7	3	-2	-2	0
Cc1ccc(-c2nnc(N3CCCCC3)c3ccccc23)cc1S(=O)(=O)N(C)C	2	3	0	-4	-4	0
Cc1ccc(NC(=O)OCCN2CCN(S(=O)(=O)c3ccc(C)cc3)CCC2=O)cc1	7	5	-4	0	-6	6
O=C(COC(=O)c1cc(S(=O)(=O)N2CCCC2)ccc1O)Nc1ccc(S(=O)(=O)N2CCOCC2)cc1	4	37*	9	4	15	-4
Cc1cccc(OC(=O)n2c(=S)oc3cc(Cl)ccc32)c1	4	30*	-4	0	22	-1
Clc1ccccc1OCCNc1nc(NCC2CC2)nc2ccsc12	15	-9	30*	-18	13	4
SMILES	M4 ag	M4 PAM	M5 antag	CHRM5 PAM	M4 antag	CHRM5 agonist
CC1=Nn2c(nnc2C2CCCCC2)SC1	0	31*	-2	10	10	3
COc1nc(-c2ccc(C)cc2)ccc1-c1noc(-c2ccco2)n1	1	15	-6	28*	6	-1
Cc1nnsc1SCCNC(=O)Nc1ccc(Cl)cc1	14	-3	32*	-22	9	4
Cc1nc2sccn2c(=O)c1S(=O)(=O)NCC1CCN(Cc2ccccc2Cl)CC1	0	-22	7	-10	34*	-10
O=C(O)CSc1nc2ccccc2c(=O)[nH]1	0	4	2	24*	-10	1
Cc1ccc(C(=O)c2c(C)oc3c2C(=O)C(=O)c2ccccc2-3)cc1	6	-7	12	-8	7	-5
CC(Sc1cnccn1)C(=O)O (stereo not drawn)	22	-9	32*	-15	7	-2
CCc1ccccc1OCC(=O)N1CCN(c2ncccn2)CC1	3	2	-1	0	-7	2
Cc1cccc(NC(=O)c2sc3nc(-c4ccc(F)cc4)cn3c2C)n1	4	-7	32*	-18	0	-7
CN(CC(=O)Nc1ccccc1Br)C(=O)c1ccccc1OCc1ccc(Cl)cc1	9	-8	3	-11	4	-6
CCNc1ccc(Br)cc(C(=O)/C=C/c2ccc(Cl)cc2Cl)c1=O	5	3	20	12	40*	5
Cc1nnc(SCCn2c(N3CCCC(C)C3)nc3c2c(=O)[nH]c(=O)n3C)s1 (stereo not drawn)	1	8	-15	19*	16	3
CN1CCN(C(=O)CCN2C(=O)c3ccccc3C2=O)CC1	0	4	6	2	2	3
S=C1NCCN1CC1CCN(CCC23CC4CC(CC(C4)C2)C3)CC1	3	-15	11	-16	58*	-3
COc1ccc(CN(C)C(=O)CNC(=O)c2sc3ccccc3c2Cl)c(OC)c1	9	-5	4	-8	-13	0
Cc1ccc2cc(NC(=O)c3ccc(C(C)(C)C)cc3)ccc2n1	21	11	27*	0	20	-3
Cc1ccc(C(=O)c2coc3c2C(=O)C(=O)c2ccccc2-3)cc1	4	2	36*	-15	-4	-4
